TCR-CD3 inh: blocks the human TCR-CD3 interaction. actives 0.37% (n = 360,000). inhibition, % at 9.4 µM. AID 651800. TAMRA-labeled TCR probe fluorescence, biochemical; in the data active = inhibition above about 19%;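 also: recombinant mutant TCR 2C K166C tagged with TAMRA read by polarization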
PRMT1 FP inh: PRMT1 (human) inhibition, primary screen. AID 652257. actives 1.3% (n = 370,000). inhibition, % at 2.79 µM. recombinant PRMT1, activity-based probe fluorescence polarization. Q99873;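 active = inhibition above about 21% made by adding two undisclosed values, limit read from the data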
mABHD4 FP: inhibitors of mouse ABHD4. purified mABHD4, FP-Rh probe fluorescence polarization. inhibition, % at 8.92 µM. Q8VD66. actives 0.54% (n = 370,000);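 active = inhibition exceeding the mean over every tested compound plus 3 SD, cut at about 30% in these data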
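assay system = mABHD4 protein | compound dosing = single nominal dose of 8.92 µM, 0.89% DMSO final | read-out basis = percent inhibition of probe binding, normalized to plate controls | schedule = Enzyme–compound pre-incubation 45 min, then probe 60 min, both 25 °C | detection = fluorescence polarization, excitation 525 nm, emission 598 nm, BODIPY TMR filters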
HTRA1 inh: inhibitors of human serine peptidase HTRA1; Q92743; recombinant HTRA1, FP-rhodamine activity-based probe, fluorescence polarization; inhibition, % at 5.96 µM; actives 0.5% (n = 340,000); in the data active = inhibition above about 36%
Target sequence (Q92743 whole entry, looked up): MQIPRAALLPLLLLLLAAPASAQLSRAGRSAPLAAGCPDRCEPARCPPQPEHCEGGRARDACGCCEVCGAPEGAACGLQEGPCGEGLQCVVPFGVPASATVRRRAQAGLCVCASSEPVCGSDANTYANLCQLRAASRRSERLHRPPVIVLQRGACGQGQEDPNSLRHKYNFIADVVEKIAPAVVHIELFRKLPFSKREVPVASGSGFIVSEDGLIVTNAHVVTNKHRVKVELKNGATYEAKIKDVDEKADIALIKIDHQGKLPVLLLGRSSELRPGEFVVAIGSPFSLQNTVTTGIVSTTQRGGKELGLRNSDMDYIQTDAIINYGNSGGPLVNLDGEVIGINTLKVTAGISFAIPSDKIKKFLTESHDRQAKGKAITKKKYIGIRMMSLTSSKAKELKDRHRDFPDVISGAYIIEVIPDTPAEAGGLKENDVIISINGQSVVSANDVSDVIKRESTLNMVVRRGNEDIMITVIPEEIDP
SIAE inh: inhibitors of human sialic acid acetylesterase SIAE | SIAE FP-Rh probe binding, fluorescence polarization | inhibition, % at 9.66 µM | actives 0.69% (n = 370,000) | AID 1053197;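 active = inhibition above a cutoff: mean of compounds within the control limits plus 3 SD of those, cut at about 17% in these data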
Each line names hits and unclear results; the compound was inactive in the other large screens. Sampled rows, rich in hits. Any-hit rate of the full collection: about 2.6%.

COc1ccc(NC(=S)NCCCN2CCCC2)cc1Cl	none
CCCCCCCCN1C(=O)[C@@H](CC(=O)NCC23CC4CC(CC(C4)C2)C3)C[C@@]2(C(=O)OC)C1=C[C@H](C(C)C)O[C@@H]2C1CC1	none (no result: TCR-CD3 inh, HTRA1 inh)
Cc1ccc(Cc2c(-c3ccco3)nc3ccc(C)cn23)cc1	PRMT1 FP inh 21 (no result: HTRA1 inh)
O=C(Nc1cccc(C(F)(F)F)c1)c1ccc2nc(-c3ccco3)c(-c3ccco3)nc2c1	HTRA1 inh 67
Cc1cc(SCC(=O)c2ccccc2)nc(=O)[nH]1	PRMT1 FP inh 25
O=C(Nc1ccc(S(=O)(=O)Nc2ncccn2)cc1)C1=COCCO1	PRMT1 FP inh 22
COc1ccc(C#CCN(C)/C(N)=N/C(=O)OCc2ccccc2)cc1	none (no result: TCR-CD3 inh, HTRA1 inh)
CCC[C@@H](CN1CCC[C@H]1CN1C(N)=NC[C@@H]1Cc1ccccc1)N1C[C@@H](Cc2ccccc2)N(CCc2ccc(Cl)c(Cl)c2)C1=N	mABHD4 FP 33.6
O=C(OCC#CCSc1nnc(-c2cccc3ccccc23)o1)c1ccccc1F	none (no result: TCR-CD3 inh, HTRA1 inh)
Cc1cc(S(=O)(=O)Nc2ccc(C(=O)N3CCN(c4ccccc4O)CC3)cc2)ccc1F	none
COC(=O)[C@H](C(C)C)N(CCCc1cn(Cc2ccc(C)cc2)nn1)S(=O)(=O)c1ccc(F)cc1Br	none (no result: TCR-CD3 inh, HTRA1 inh)
CC(=O)Nc1ccc(NC(=O)CC2Nc3cccc4cccc(c34)NC2=O)cc1 (stereo not given)	none
CCOC(=O)[C@]12CCCC3=C1N(CCC3)C(=O)[C@@H](CC(=O)NCCc1ccccc1OC)C2	none (no result: TCR-CD3 inh, HTRA1 inh)
CC(C)C1N=C2c3ccccc3N=C(SCc3cc(=O)n4cc(Cl)ccc4n3)N2C1=O (stereo not given)	SIAE inh 19
Cc1ccc(-c2cc(C(=O)Nc3ccncc3)c3ccccc3n2)cc1	none
CCOC(=O)C1(C(=O)OCC)COC(=O)C1CN1Cc2cc3ccccc3nc2C1 (stereo not given)	PRMT1 FP inh 23
CC(=O)OCC1=C(C(=O)O)N2C(=O)C(NC(=O)C(C)Cn3nc(C)c(Cl)c3C)C2SC1 (stereo not given)	PRMT1 FP inh 24.6
C[C@@H]1O[C@@H](Oc2c(-c3ccc(O)c(O)c3)oc3cc(O)cc(O)c3c2=O)[C@H](O)[C@H](O)[C@H]1O	none
Cc1ccc2[nH]c3c(c2c1)CN(C(=O)CN1CCN(C(=O)c2ccco2)CC1)CC3	PRMT1 FP inh 21.2 (no result: HTRA1 inh)
COc1cc(C2C(C#N)=C(N)Oc3c2c(-c2ccccc2)nn3-c2ccccc2)cc(OC)c1OC (stereo not given)	SIAE inh 23.4
COc1cc(NC(=O)CSc2nnc(-c3cc(C)on3)o2)cc(OC)c1	none
COc1cccc(CNC2CCC23CCC(C)CC3)c1 (stereo not given)	none (no result: TCR-CD3 inh, HTRA1 inh)
Nc1cc(C(=O)O)c(N)c2c1C(=O)c1ccccc1C2=O	HTRA1 inh 82.0 (no result: TCR-CD3 inh, PRMT1 FP inh, mABHD4 FP, SIAE inh)
Cc1ccc2nc(N3C(=O)C(O)=C(C(=O)c4ccco4)C3c3ccc(C)o3)sc2c1 (stereo not given)	none
Clc1cccc(CNc2ccn3nc(-c4ccco4)cc3n2)c1	PRMT1 FP inh 23 (no result: HTRA1 inh)
COC(=O)CCC1NC(=O)C(Cc2c[nH]c3ccccc23)NC(=O)C2CC(=O)OC(C)C(NC(=O)C(C)NC(=O)C3CCCN3C(=O)C3CCCN3C(=O)C(C)NC(C)=O)C(=O)NC(CC(C)C)C(=O)NC(CCCCNC(=O)CCC(C(=O)NC(Cc3ccc(O)cc3)C(=O)O)NC1=O)C(=O)NC(Cc1c[nH]c3ccccc13)C(=O)N1CCCC1C(=O)NC(CO)C(=O)N2 (stereo not given)	none (no result: TCR-CD3 inh, HTRA1 inh)
O=C(Nc1c(-c2ccc(C(F)(F)F)cc2)nc2ncccn12)C1CC1	none (no result: TCR-CD3 inh, HTRA1 inh)
CCn1c2ccccc2c2nnc(SCc3ccc(C(=O)OC)o3)nc21	PRMT1 FP inh 24
Cc1ccc(-c2csc3ncnc(N4CCN(S(=O)(=O)c5ccc(C#N)cc5)CC4)c23)cc1	none
Cc1cc(C)cc(C(=O)OCCCN(C)C2CN(Cc3cn(Cc4ccccc4Cl)nn3)S(=O)(=O)C2)c1 (stereo not given)	none (no result: TCR-CD3 inh, HTRA1 inh)
CC1OC2(C)OC(=N)C1(C#N)C(C#N)(C#N)C2c1ccccc1 (stereo not given)	PRMT1 FP inh 24.8
Cc1cccc(NC(=O)CNC(=O)[C@@H](Cc2ccccc2)NC(=O)[C@H]2O[C@@H](n3ccc(=O)[nH]c3=O)[C@H](O)[C@@H]2O)c1C	none (no result: HTRA1 inh)
CCOc1ccccc1-n1c(=S)sc2c(=O)n(-c3ccccc3)c(=S)[nH]c21	PRMT1 FP inh 78, SIAE inh 19
O=[N+]([O-])c1cccc(C(=S)N2CCN(c3ccccc3F)CC2)c1	none
O=C(Nc1cccs1)Nc1ccc(Br)cc1F	SIAE inh 20
O=C(CCN1C(=O)/C(=C\c2cccs2)SC1=S)Nc1ccc(C(=O)O)cc1	none
CC(C)c1nnc(NC(=O)c2cccs2)s1	PRMT1 FP inh 25
COc1ccc(O)c(/C=N/NC(=O)c2ccc(CSc3nc(C)cc(C)n3)cc2)c1	none
Oc1ccc2c(c1)C1CCCC1(N1CCOCC1)O2 (stereo not given)	PRMT1 FP inh 27, mABHD4 FP 34
Cc1nc2cc(C(=O)O)ccc2s1	PRMT1 FP inh 21.4
CCC(NC(=O)c1cccc2c1C(=O)N(Cc1cccnc1)C2)c1ccccc1 (stereo not given)	none (no result: TCR-CD3 inh, HTRA1 inh)
O=C(O)CN1C(=O)/C(=C\c2cc(Br)ccc2OCc2ccccc2Cl)SC1=S	none
O=S(=O)(Nc1cc(Sc2cccc3cccnc23)c(O)c2ccccc12)c1ccc(F)cc1	PRMT1 FP inh 73, mABHD4 FP 38 (no result: HTRA1 inh)
CCCCOc1ccc(CN2CCCCC2)cc1	none
Cc1ccc(N2CCN(C(=S)c3ccc(-c4cccc([N+](=O)[O-])c4)o3)CC2)cc1	PRMT1 FP inh 23.6
O=C(CSc1nc2cc(Cl)ccc2s1)NC(=O)NCc1ccco1	PRMT1 FP inh 21
CC(C)(C)c1cc(C(c2cccnc2)N2CCN(CCO)CC2)cc(C(C)(C)C)c1O (stereo not given)	PRMT1 FP inh 22
Cc1ccc(NC(=O)COC(=O)/C=C/c2ccco2)cc1S(=O)(=O)N(C)C	PRMT1 FP inh 21.2
CC[n+]1c(/C=C/C=C/N(C(C)=O)c2ccccc2)sc2ccccc21	PRMT1 FP inh 35
Cc1cc(C)cc(NC(=O)OC2CC3CC2[C@H]2CCCCN2[C@H]3Cc2ccccc2)c1 (stereo not given in full)	none (no result: TCR-CD3 inh, HTRA1 inh)
O=C(NCCc1ccccc1)C(c1cccs1)N(C(=O)c1csnn1)C1CC1 (stereo not given)	SIAE inh 17.6
Cc1cc(=O)c2c(O)c(O)ccc2o1	PRMT1 FP inh 23
COc1ccc(OC)c(NC(=O)CSc2ncnc3sc(C)cc23)c1	PRMT1 FP inh 23.2
COc1cccc(C(=O)NN2C(=O)C3C4C=CC(O4)C3C2=O)c1 (stereo not given)	PRMT1 FP inh 22.7
CCNC(=S)NNC(=O)CSc1nnc(SCc2cccc3ccccc23)s1	none (no result: TCR-CD3 inh, HTRA1 inh)
COC(=O)c1cc(C2(c3c[nH]c4ccccc34)CCN(C(=O)OC(C)(C)C)CC2)n2ccccc12	none (no result: TCR-CD3 inh, HTRA1 inh)
C/C(=N\OCc1nc2ccccc2c(=O)n1/N=C/c1cc([N+](=O)[O-])ccc1O)c1ccccc1	TCR-CD3 inh 23
O=C(NCc1ccc(C(=O)N2CCOCC2)cc1)c1cccc(Br)c1	none (no result: TCR-CD3 inh, HTRA1 inh)
COc1ccccc1/C=N\NC(=O)c1c(C)nc2ccc(Cl)cn12	none
Cc1cc(C)cc(Nc2nc(-c3ccc(S(=O)(=O)N4CCCC4)cc3)cs2)c1	SIAE inh 22.0
CCN1CCN(c2cc(C(C)C)nc3c(-c4ccccc4)c(C)nn23)CC1	SIAE inh 18 (no result: HTRA1 inh)
COC(=O)[C@]1(C#N)CC(=O)N(Cc2ccc(Cl)cc2)[C@@H]1c1ccccc1	none (no result: TCR-CD3 inh, HTRA1 inh)
NS(=O)(=O)c1ccc(CCNC(=O)c2cc(-c3ccccc3)nc3ccccc23)cc1	none
